Experimental data as given in ChEMBL document CHEMBL4359826, “Preparation of bivalent agonists for targeting the mu opioid and cannabinoid receptors” (Eur J Med Chem, 2019).
pEC50, pKi: −log10 of the molar value. Active and inactive are the calls of the source.

Columns and labels:
Mu-type opioid receptor = Mu-type opioid receptor (Rattus norvegicus, UniProt P33535); assay: Displacement of [3H]DAMGO from MOR in Wistar rat brain membranes after 60 mins by liquid scintillation analysis; type: cell membranes
Chain of Mu-type opioid receptor (P33535 whole entry): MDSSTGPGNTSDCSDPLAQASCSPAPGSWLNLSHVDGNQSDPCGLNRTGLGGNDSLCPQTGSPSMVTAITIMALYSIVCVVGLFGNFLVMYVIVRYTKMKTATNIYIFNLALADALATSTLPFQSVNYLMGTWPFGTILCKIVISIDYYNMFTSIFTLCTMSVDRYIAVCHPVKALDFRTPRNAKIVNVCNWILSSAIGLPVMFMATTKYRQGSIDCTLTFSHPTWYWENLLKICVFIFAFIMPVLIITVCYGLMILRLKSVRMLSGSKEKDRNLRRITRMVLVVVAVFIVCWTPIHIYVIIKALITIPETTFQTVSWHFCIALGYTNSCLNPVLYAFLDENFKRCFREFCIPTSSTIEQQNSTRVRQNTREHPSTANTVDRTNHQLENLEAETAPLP

Rattus norvegicus [1] = organism: Rattus norvegicus; assay: Antagonist activity at MOR/CB1R/CB2R in Wistar rat brain membranes at 10 uM in presence of (S)-N-((2R,8S)-18-(3-(1-naphthoyl)-1H-indol-1-yl)-8-benzyl-3,6,9,12-tetraoxo-4,7,10,13-tetraazaoctadecan-2-yl)-2-amino-3-(4-hydroxyphenyl)propanamide after 60 mins by liquid scintillation analysis relative to control; type: cell membranes
Procedure, shortened: (§1)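 Rat brain membranes (30 µg protein/tube) incubated 60 min at 30 °C with 0.05 nM [35S]GTPγS and ligand at 10^-10–10^-5 M. Buffer: 50 mM Tris-HCl pH 7.4 with 30 µM GDP, 100 mM NaCl, 3 mM MgCl2, 1 mM EGTA. […] Nonspecific binding taken with 10 µM GTPγS; basal set as 100%. Filtration and scintillation counting; n≥3.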

[2] = molecular target: T1, Cannabinoid receptor (Rattus norvegicus) (UniProt Q9QZN9+P20272); assay: Antagonist activity at CB1R/CB2R in Wistar rat brain membranes at 10 uM in presence of JWH-018 after 60 mins by [35S]-GTPgammaS binding assay relative to control; type: functional, cell membranes; procedure, shortened: as §1
T1 sequence (P20272 whole entry, looked up, one chain of several): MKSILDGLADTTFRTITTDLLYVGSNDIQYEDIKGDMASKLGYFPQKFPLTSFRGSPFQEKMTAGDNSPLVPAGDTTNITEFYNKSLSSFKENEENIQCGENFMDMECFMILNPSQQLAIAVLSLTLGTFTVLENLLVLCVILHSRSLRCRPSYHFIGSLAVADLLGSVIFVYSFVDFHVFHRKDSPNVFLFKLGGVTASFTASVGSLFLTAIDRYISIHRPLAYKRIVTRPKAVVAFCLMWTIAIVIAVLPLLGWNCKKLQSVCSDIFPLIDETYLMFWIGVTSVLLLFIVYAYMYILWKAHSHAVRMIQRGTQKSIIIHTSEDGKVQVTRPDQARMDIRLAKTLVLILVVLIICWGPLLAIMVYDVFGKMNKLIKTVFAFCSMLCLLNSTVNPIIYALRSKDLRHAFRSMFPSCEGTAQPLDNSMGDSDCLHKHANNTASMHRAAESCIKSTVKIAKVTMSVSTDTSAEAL

[3] = molecular target: Mu-type opioid receptor (Rattus norvegicus) (UniProt P33535); assay: Antagonist activity at MOR in Wistar rat brain membranes at 10 uM in presence of oxycodone after 60 mins by [35S]-GTPgammaS binding assay relative to control; type: functional, cell membranes
Chain of Mu-type opioid receptor (Rattus norvegicus) (P33535 whole entry): as the sequence (P33535 whole entry) above
Procedure, shortened: (§2)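 Rat brain membranes (30 µg protein/tube) incubated 60 min at 30 °C with 0.05 nM [35S]GTPγS and ligand at 10^-10–10^-5 M. Buffer: 50 mM Tris-HCl pH 7.4 with 30 µM GDP, 100 mM NaCl, 3 mM MgCl2, 1 mM EGTA. Nonspecific binding taken with 10 µM GTPγS; basal set as 100%. Filtration and scintillation counting; n≥3.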

Rattus norvegicus [4] = organism: Rattus norvegicus; conditions: Wistar, Brain, Membranes, at 10 µM
Cannabinoid receptor [5] = molecular target: T2, Cannabinoid receptor (Rattus norvegicus, UniProt Q9QZN9+P20272); assay: Displacement of [3H]JWH-018 from CB1R/CB2R in Wistar rat brain membranes after 60 mins by liquid scintillation analysis; type: cell membranes
[6] = molecular target: Mu-type opioid receptor (Rattus norvegicus) (UniProt P33535); assay: Antagonist activity at MOR in Wistar rat brain membranes at 10 uM in presence of Tyr-D-Ala-Gly-Phe-NH2 after 60 mins by [35S]-GTPgammaS binding assay relative to control; type: functional, cell membranes; procedure, shortened: as §2
Rattus norvegicus [7] = organism: Rattus norvegicus; assay: Antagonist activity at MOR/CB1R/CB2R in Wistar rat brain membranes at 10 uM in presence of N-[6-[[2-[[(4R,4aS,7aR,12bS)-4a-hydroxy-9-methoxy-3-methyl-2,4,5,6,7a,13-hexahydro-1H-4,12-methanobenzofuro[3,2-e]isoquinoline-7-ylidene]amino]oxyacetyl]amino]hexyl]-6-[3-(naphthalene-1-carbonyl)indol-1-yl]hexanamide after 60 mins by [35S]-GTPgammaS binding assay relative to control; type: cell membranes; procedure, shortened: as §1
[8] = molecular target: Delta-type opioid receptor (Rattus norvegicus, UniProt P33533); assay: Displacement of [3H]Ile5,6-deltorphin-2 from DOR in Wistar rat brain membranes after 60 mins by liquid scintillation analysis; type: cell membranes
Chain of Delta-type opioid receptor (P33533 whole entry): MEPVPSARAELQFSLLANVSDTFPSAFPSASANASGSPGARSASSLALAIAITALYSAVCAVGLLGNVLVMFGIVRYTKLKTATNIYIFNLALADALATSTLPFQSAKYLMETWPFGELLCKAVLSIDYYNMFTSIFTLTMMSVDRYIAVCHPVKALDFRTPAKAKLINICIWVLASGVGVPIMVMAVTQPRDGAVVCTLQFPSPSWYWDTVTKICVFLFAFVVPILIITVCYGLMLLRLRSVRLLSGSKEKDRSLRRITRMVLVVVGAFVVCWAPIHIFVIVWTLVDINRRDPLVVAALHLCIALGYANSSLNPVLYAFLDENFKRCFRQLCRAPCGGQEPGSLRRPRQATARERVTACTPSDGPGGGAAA

Cannabinoid receptor [9] = molecular target: T2, Cannabinoid receptor; type: cell membranes, Wistar, Brain, Membranes
[10] = molecular target: Kappa-type opioid receptor (Cavia porcellus, UniProt P41144); type: cell membranes, Brain, Membranes
Chain of Kappa-type opioid receptor (P41144 whole entry): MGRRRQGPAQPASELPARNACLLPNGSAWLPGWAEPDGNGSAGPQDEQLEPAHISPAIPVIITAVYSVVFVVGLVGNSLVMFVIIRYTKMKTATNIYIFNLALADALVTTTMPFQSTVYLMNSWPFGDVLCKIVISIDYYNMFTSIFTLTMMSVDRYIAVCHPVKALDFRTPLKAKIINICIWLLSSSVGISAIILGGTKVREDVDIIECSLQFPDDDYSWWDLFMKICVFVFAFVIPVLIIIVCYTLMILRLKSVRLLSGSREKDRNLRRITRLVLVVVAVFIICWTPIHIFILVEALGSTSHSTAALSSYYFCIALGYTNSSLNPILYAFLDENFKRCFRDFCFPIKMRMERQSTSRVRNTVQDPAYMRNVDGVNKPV

[11] = Agonist activity at MOR/CB1R/CB2R receptor in Wistar rat brain membranes after 60 mins by [35S]-GTPgammaS binding assay; type: cell membranes
[12] = molecular target: T1, Cannabinoid receptor (Rattus norvegicus); assay: Displacement of [3H]JWH-018 from CB1R/CB2R in Wistar rat brain membranes at 10 uM after 60 mins by liquid scintillation analysis; type: cell membranes
Procedure, shortened: (§3)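 Whole rat brain membranes (cerebellum removed; 0.3–0.5 mg/mL protein) in 50 mM Tris-HCl pH 7.4 with 2.5 mM EGTA, 5 mM MgCl2 and 0.5 mg/mL fatty-acid-free BSA, 30 °C. Kinetics used 0.6 nM [3H]JWH-018: association over 0–90 min, dissociation started with 10 µM JWH-018 after 60 min. Saturation over 0.5–35 nM. Competitors at 10^-11–10^-5 M, 60 min. Nonspecific binding with 10 µM JWH-018. Filtration onto PEI-soaked GF/B filters; n≥3.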

Mus musculus = assay: Antinociceptive activity in CD-1 mouse assessed as increase in thermal latency at 10 mg/kg, iv after 15 to 120 mins by hot plate technique; type: functional, organism-based
Procedure, shortened: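 Male CD-1 mice (25 g) given 10 mg/kg i.v. in 10 mL/kg; vehicle saline with 5% DMSO. Hot plate held at 55.0 °C. Latency to paw lick or jump, cut-off 60 s, read at 15–120 min. Baseline is the mean of three pre-test readings. Data given as %MPE; n=6/group.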

Rattus norvegicus [13] = assay: Effect on nociception of the contralateral paw in rat model of sodium iodoacetate-induced osteoarthritis paw withdrawal threshold in late phase at 20 ug administered as intrathecal injection measured after 60 to 90 mins by Von Frey test (reference value: 43 +/- 3.4 g); type: organism-based; conditions: in vivo, icv_or_intrathecal
Cannabinoid receptor 2 = molecular target: T3, Cannabinoid receptor 2 (Rattus norvegicus, UniProt Q9QZN9); assay: Agonist activity at CB2R in Wistar rat brain membranes in presence of AM630 after 60 mins by [35S]-GTPgammaS binding assay; type: functional, cell membranes; procedure, shortened: as §1
T3 sequence (Q9QZN9 whole entry): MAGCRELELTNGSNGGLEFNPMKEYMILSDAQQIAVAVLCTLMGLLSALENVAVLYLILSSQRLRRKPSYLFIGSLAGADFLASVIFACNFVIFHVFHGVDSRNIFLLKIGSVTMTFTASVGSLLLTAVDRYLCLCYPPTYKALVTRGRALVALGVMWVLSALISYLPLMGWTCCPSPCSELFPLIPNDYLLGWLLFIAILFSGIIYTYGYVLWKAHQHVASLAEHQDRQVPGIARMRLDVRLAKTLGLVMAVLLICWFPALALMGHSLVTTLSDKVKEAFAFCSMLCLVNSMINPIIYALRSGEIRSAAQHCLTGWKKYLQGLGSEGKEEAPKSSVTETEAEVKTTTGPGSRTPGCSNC

Rattus norvegicus [14] = organism: Rattus norvegicus; assay: Agonist activity at MOR/CB1R/CB2R in Wistar rat brain membranes after 60 mins by [35S]-GTPgammaS binding assay relative to control; type: cell membranes; procedure, shortened: as §1
[15] = molecular target: Cannabinoid receptor 1 (Rattus norvegicus) (UniProt P20272); assay: Agonist activity at CB1R in Wistar rat brain membranes at 10 uM in presence of rimonabant after 60 mins by [35S]-GTPgammaS binding assay relative to control; type: functional, cell membranes; procedure, shortened: as §1
Chain of Cannabinoid receptor 1 (Rattus norvegicus) (P20272 whole entry): as the sequence (P20272 whole entry, looked up, one chain of several) above

Rattus norvegicus [16] = assay: Effect on nociception of the contralateral paw in rat model of sodium iodoacetate-induced osteoarthritis paw withdrawal threshold in early phase at 20 ug administered as intrathecal injection measured up to 45 mins by Von Frey test (reference value: 44 +/- 2.4 g); type: organism-based; conditions: in vivo, icv_or_intrathecal, 0.75 h
Rattus norvegicus [17] = assay: Antiallodynic activity in sodium iodoacetate-induced rat model of osteoarthritis assessed as increase in maximum effect in early phase at 20 ug administered as intrathecal injection measured up to 45 mins by Von Frey test; type: functional, organism-based
Cannabinoid receptor 1 = Cannabinoid receptor 1 (Rattus norvegicus, UniProt P20272); assay: Agonist activity at CB1R in Wistar rat brain membranes in presence of rimonabant after 60 mins by [35S]-GTPgammaS binding assay; type: functional, cell membranes; procedure, shortened: as §1
Chain of Cannabinoid receptor 1 (P20272 whole entry): as the sequence (P20272 whole entry, looked up, one chain of several) above

[18] = molecular target: T4, Cannabinoid receptor 2 (Rattus norvegicus) (UniProt Q9QZN9); assay: Agonist activity at CB2R in Wistar rat brain membranes at 10 uM in presence of AM630 after 60 mins by [35S]-GTPgammaS binding assay relative to control; type: functional, cell membranes; procedure, shortened: as §1
T4 sequence (whole entry): T3 sequence (Q9QZN9 whole entry)

Rattus norvegicus [19] = organism: Rattus norvegicus; assay: Agonist activity at MOR/CB1R/CB2R in Wistar rat brain membranes at 10 uM in presence of naloxone,rimonabant and AM630 after 60 mins by [35S]-GTPgammaS binding assay relative to control; type: cell membranes; procedure, shortened: as §1
[20] = molecular target: T4, Cannabinoid receptor 2 (Rattus norvegicus); assay: Displacement of [3H]JWH-018 from CB2R in Wistar rat brain membranes at 10 uM after 60 mins by liquid scintillation analysis relative to control; type: cell membranes; procedure, shortened: as §3

Compound	pKi (Mu-type opioid receptor)	Emax (Rattus norvegicus [4]) [%]	Ki (Cannabinoid receptor [5]) [nM]	pKi [8]	Ki (Cannabinoid receptor [9]) [nM]	pKi [10]	pEC50 [11]	also measured
COc1ccc2c3c1O[C@H]1/C(=N\OCC(=O)NCCNC(=O)CCCCCn4cc(C(=O)c5cccc6ccccc56)c5ccccc54)CC[C@@]4(O)[C@@H](C2)N(C)CC[C@]314	7.48	100	255	6.21	9.3	6.47		Emax (Rattus norvegicus [1]): 103%; Emax [2]: 107%; Emax [3]: 101%; Emax [6]: 102%; Emax (Rattus norvegicus [7]): 102%
CCCCCn1cc(C(=O)c2cccc3ccccc23)c2cc(Br)ccc21			59					
C[C@@H](NC(=O)[C@@H](N)Cc1ccc(O)cc1)C(=O)NCC(=O)N[C@@H](Cc1ccccc1)C(=O)NCCC(=O)NCCCCCn1cc(C(=O)c2cccc3ccccc23)c2ccccc21	7.32	114	919	6.72	1216	6.82	7.74	
O=C(O)CCCCCn1cc(C(=O)c2cccc3ccccc23)c2ccccc21		81	247		205		5.37	
H-PVNFKFL-OH			> 10000					
COc1ccc2c3c1O[C@H]1/C(=N\OCC(=O)O)CC[C@@]4(O)[C@@H](C2)N(C)CC[C@]314	7.62	109		6.96		< 5.00	6.65	
C[C@@H](NC(=O)[C@@H](N)Cc1ccc(O)cc1)C(=O)NCC(=O)N[C@@H](Cc1ccccc1)C(=O)NCCCC(=O)NCCCCCn1cc(C(=O)c2cccc3ccccc23)c2ccccc21	7.70	125	928	7.04	1042	7.30	7.22	
COc1ccc2c3c1O[C@H]1/C(=N\OCC(=O)NCCCOCCOCCOCCCN)CC[C@@]4(O)[C@@H](C2)N(C)CC[C@]314	7.13	112		6.12		6.30	6.70	
NCCCCCn1cc(C(=O)c2cccc3ccccc23)c2ccccc21		102	190		269			
NC(=O)[C@H](Cc1ccccc1)NC(=O)[C@H](Cc1ccccc1)NC(=O)[C@@H]1CCCN1C(=O)[C@@H](N)Cc1ccc(O)cc1								Activity [12]: inactive
C[C@@H](NC(=O)[C@@H](N)Cc1ccc(O)cc1)C(=O)NCC(=O)N[C@@H](Cc1ccccc1)C(=O)NCC(=O)NCCCCCn1cc(C(=O)c2cccc3ccccc23)c2ccccc21		160	251	6.87	317	7.20	6.94	Activity (Mus musculus): Active; Activity (Rattus norvegicus [13]): 35 g; pEC50 (Cannabinoid receptor 2): 6.17; Emax (Rattus norvegicus [14]): 161%; Emax [15]: 125%; Activity (Rattus norvegicus [16]): 39 g; Activity (Rattus norvegicus [17]): Active; pEC50 (Cannabinoid receptor 1): 6.42; Emax [18]: 148%; Emax (Rattus norvegicus [19]): 100%
COc1ccc(C(=O)c2c(C)n(CCN3CCOCC3)c3cc(I)ccc23)cc1			27					Emax [2]: 100%; Activity [20]: 70%
COc1ccc2c3c1O[C@H]1/C(=N\OCC(=O)NCCN)CC[C@@]4(O)[C@@H](C2)N(C)CC[C@]314	7.77	113		6.27		6.33	6.35	
C[C@@H](NC(=O)[C@@H](N)Cc1ccc(O)cc1)C(=O)NCC(=O)N[C@@H](Cc1ccccc1)C(=O)NCCCCCn1cc(C(=O)c2cccc3ccccc23)c2ccccc21	7.30	110	1013	6.67	823	6.64	5.74	
C=CCN1CC[C@]23c4c5ccc(O)c4O[C@H]2C(=O)CC[C@@]3(O)[C@H]1C5								Activity [12]: inactive
CN1CC[C@]23c4c5ccc(O)c4O[C@H]2[C@@H](O)C=C[C@H]3[C@H]1C5								Activity [12]: inactive
Cc1c(C(=O)NN2CCCCC2)nn(-c2ccc(Cl)cc2Cl)c1-c1ccc(Cl)cc1								Emax [2]: 100%
NC(=O)[C@H](Cc1ccccc1)NC(=O)[C@H](Cc1c[nH]c2ccccc12)NC(=O)[C@@H]1CCCN1C(=O)[C@@H](N)Cc1ccc(O)cc1								Activity [12]: inactive
COc1ccc2c3c1O[C@H]1/C(=N\OCC(=O)NCCCCCCN)CC[C@@]4(O)[C@@H](C2)N(C)CC[C@]314	7.39	111		6.18		6.42	6.52	
COc1ccc2c3c1O[C@H]1/C(=N\OCC(=O)NCCCOCCOCCOCCCNC(=O)CCCCCn4cc(C(=O)c5cccc6ccccc56)c5ccccc54)CC[C@@]4(O)[C@@H](C2)N(C)CC[C@]314	7.70	99	183	6.41	78	6.73		Emax (Rattus norvegicus [1]): 99%; Emax [2]: 110%; Emax [3]: 100%; Emax [6]: 97%; Emax (Rattus norvegicus [7]): 101%
CC(C)C[C@H](NC(=O)[C@H](Cc1ccccc1)NC(=O)[C@H](CCCCN)NC(=O)[C@H](Cc1ccccc1)NC(=O)[C@H](CC(N)=O)NC(=O)[C@@H](NC(=O)[C@@H]1CCCN1)C(C)C)C(=O)N[C@@H](CO)C(=O)N[C@@H](Cc1cnc[nH]1)C(=O)O [HEMOPRESSIN]			2793					
CC(=O)NCCCCCn1cc(C(=O)c2cccc3ccccc23)c2ccccc21		83	145		149		5.67	
H-RVDPVNFKLLSH-OH			> 10000					
